Measurements reported in ChEMBL document CHEMBL1153770, “Chemical constituents of Heteroplexis micocephala” (J Nat Prod, 2009).
Calls of active or inactive are those of the source. No cut-off for these calls is given here.

Assays:
[1] = test system: A2780; assay: Cytotoxicity against human A2780 cells after 96 hrs by MTT assay; format: functional, cell-based
[2] = test system: Human immunodeficiency virus 1; assay: Antiviral activity against HIV1 NL4-3 co-transfected with VSV glycoprotein plasmid in human 293T cells after 48 hrs by luciferase reporter gene assay; format: functional, organism-based
Procedure, shortened: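 Env-deficient pNL4-3.luc.R-E- HIV-1 vector pseudotyped with VSV-G, made by co-transfecting 293T cells, quantified by p24 ELISA and diluted to 0.2 ng p24/mL. Target 293T cells were seeded at 6 × 10^4 per well one day before infection. Compounds were preincubated with cells 15 min before adding virus, with a solvent-only blank. Cells were lysed 48 h post-infection.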

[3] = organism: Rattus norvegicus; assay: Antiinflammatory activity in rat PMNCs assessed as inhibition of platelet activating factor-induced beta-glucuronidase release at 10 uM treated 15 mins before PAF challenge after 10 mins; format: functional
[4] = test system: PC-12; assay: Neuroprotective activity against glutamate-induced rat PC12 cell death at 10 uM pretreated for 24 hrs before glutamate challenge after 24 hrs by MTT assay; format: functional, cell-based
[5] = test system: Liver microsomes; assay: Antioxidant activity in rat liver microsomes assessed as inhibition of Fe(2+)-cystine-induced lipid peroxidation at 10 uM pretreated for 15 mins before Fe2+ challenge after 15 mins by TBA assay; format: functional; conditions: Microsome
[6] = molecular target: T1, Tyrosine-protein phosphatase non-receptor type 1 (Homo sapiens) (UniProt P18031); assay: Inhibition of GST-tagged human recombinant PTP1B assessed as paranitrophenol accumulation at 10 uM after 10 mins by spectrophotometry
T1 sequence (whole entry): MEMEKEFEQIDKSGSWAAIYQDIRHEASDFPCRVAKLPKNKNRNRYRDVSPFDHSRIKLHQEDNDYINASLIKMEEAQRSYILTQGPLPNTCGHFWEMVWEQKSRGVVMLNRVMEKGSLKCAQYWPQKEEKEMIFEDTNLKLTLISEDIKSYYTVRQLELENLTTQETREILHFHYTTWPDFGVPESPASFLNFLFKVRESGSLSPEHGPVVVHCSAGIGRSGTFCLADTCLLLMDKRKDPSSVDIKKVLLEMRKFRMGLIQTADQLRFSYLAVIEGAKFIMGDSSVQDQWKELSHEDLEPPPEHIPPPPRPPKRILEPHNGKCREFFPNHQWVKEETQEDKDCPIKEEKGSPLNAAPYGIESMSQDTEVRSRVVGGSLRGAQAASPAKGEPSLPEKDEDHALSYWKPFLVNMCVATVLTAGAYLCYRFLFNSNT

[7] = Homo sapiens, A2780, 96 h, read-out: IC50
[8] = Human immunodeficiency virus 1, NL4-3, HEK-293T, 48 h, read-out: IC50

| Compound | IC50 ([1]; a2780) | IC50 ([2]; 293t) | Activity [3] | Activity [4] | Activity [5] | Activity [6] | IC50 [1, 7] | IC50 [2, 8] |
| --- | --- | --- | --- | --- | --- | --- | --- | --- |
| CC(=O)CC/C=C1\C[C@@H](C=C(C)C)OC1=O [HETEROPLEXISOLIDE E] | Not Active | Not Active | inactive | inactive | inactive | inactive | – | – |
| CC(C)=C[C@@H]1OC(=O)[C@H](/C=C/C/C(C)=C/CCC2=CC(=O)OC2)[C@@H]1O [HETEROPLEXISOLIDE D] | – | Not Active | inactive | inactive | inactive | inactive | 4.37 µM | – |
| C[C@]12C[C@@H](c3ccoc3)OC(=O)[C@@H]1CC[C@@]13COC(=O)[C@@H]1C=CC(=O)[C@H]23 [8-EPIRHYNCHOSPERIN A] | Not Active | Not Active | inactive | inactive | inactive | inactive | – | – |
| CC(C)=C[C@@H]1OC(=O)/C(=C/CC/C(C)=C/CCC2=CC(=O)OC2)[C@@H]1O [HETEROPLEXISOLIDE C] | Not Active | Not Active | inactive | inactive | inactive | inactive | – | – |
| C/C=C(/C)C(=O)OC/C=C/c1cc(OC)c(OC)c(OC)c1 | Not Active | Not Active | inactive | inactive | inactive | inactive | – | – |
| CC[C@@]1(O)C(=O)OCc2c1cc1n(c2=O)Cc2cc3ccccc3nc2-1 [CAMPTOTHECIN] | – | – | – | – | – | – | 0.28 µM | – |
| C/C=C(/C)C(=O)OC/C=C/c1cc(OC)c(OC(=O)[C@@H](C)CC)c(OC)c1 | Not Active | Not Active | inactive | inactive | inactive | inactive | – | – |
| C/C1=C/CC(C)(C)[C@@H]2CC[C@@](C)(O)/C2=C/C1=O | Not Active | Not Active | inactive | inactive | inactive | inactive | – | – |
| CC(C)=C[C@@H]1C/C(=C\CC/C(C)=C/CCC2=CC(=O)OC2)C(=O)O1 [HETEROPLEXISOLIDE A] | Not Active | Not Active | inactive | inactive | inactive | inactive | – | – |
| C/C1=C/CC(C)(C)[C@@H]2CC[C@](C)(O)/C2=C/C1=O | Not Active | Not Active | inactive | inactive | inactive | inactive | – | – |
| COc1ccc(C(C)=O)cc1C(=O)CC(C)(C)O | Not Active | Not Active | inactive | inactive | inactive | inactive | – | – |
| CCOC(C)(C)CC(=O)c1cc(C(C)=O)ccc1OC | Not Active | Not Active | inactive | inactive | inactive | inactive | – | – |
| C=C(CC/C=C1\C[C@@H](C=C(C)C)OC1=O)C(O)CCC1=CC(=O)OC1 (stereo not given in full) [HETEROPLEXISOLIDE B] | Not Active | Not Active | inactive | inactive | inactive | inactive | – | – |
| C/C=C(/C)C(=O)OC/C=C/c1cc(OC)c(OC(=O)/C(C)=C\C)c(OC)c1 | Not Active | – | inactive | inactive | inactive | inactive | – | 4.04 µM |
| Cc1cn([C@H]2C[C@H](N=[N+]=[N-])[C@@H](CO)O2)c(=O)[nH]c1=O [ZIDOVUDINE] | – | – | – | – | – | – | – | 0.048 µM |
